Published values collected from several papers.
Compare with care: the assays were run in different laboratories.
Target: Serine/threonine-protein kinase 26 (STK26, Homo sapiens, UniProt Q9P289)

O=C(NCCCN1CCOCC1)c1ccc(Nc2nccc(-c3cc4ccccc4s3)n2)cc1  remaining binding (binding; competition with immobilised ligand; 1 µM): 87%
CN([C@@H]1CCc2c(CC(=O)O)c3ccccc3n2C1)S(=O)(=O)c1ccc(F)cc1  remaining binding (cell-free assay; competition with immobilised ligand; 1 µM): 79%
O=C(NCCCN1CCOCC1)c1ccc(Nc2ncc(Cl)c(-c3ccc(Cl)s3)n2)cc1  remaining binding (binding; competition with immobilised ligand; 1 µM): 16%
C[C@@H](c1ccc(-n2cnc3c(N)ncnc32)cc1)N1CCc2nn(C)c(Cc3ccccc3)c2C1=O  remaining binding (binding; competition with immobilised ligand; 0.1 µM): 88%
Cc1cnc(Nc2ccc(C(=O)N3CCC(N4CCCC4)CC3)cc2)nc1-c1cc2ccccc2s1  remaining binding (binding; competition with immobilised ligand; 1 µM): 77%
COc1cnc(Nc2cccc(S(N)(=O)=O)c2)nc1N1CCN(c2ccccc2)C(=O)C1  remaining binding (binding; competition with immobilised ligand; 1 µM): 83%
Cc1nc(C2CCN(C(=O)c3ccc(OC(F)(F)F)cc3N)CC2)c2ncc(N3CCN(C)CC3)cc2n1  remaining binding (cell-free assay; competition with immobilised ligand; 1 µM): 100%
C=CC(=O)N1CCC(C(=O)NCC(=O)N2CCN(c3nc(-c4cnc(N)nc4C(F)F)nc(N4CCOCC4)n3)CC2)CC1  remaining binding (binding; competition with immobilised ligand; 1 µM): 100%
c1cncc(-c2cccc(Nc3nccc(NC4CCCCC4)n3)c2)c1  remaining binding (binding; competition with immobilised ligand; 10 µM): 83%
CC(=O)c1c(NS(C)(=O)=O)c2cc(-c3ccc(Cl)cc3)c(-c3ccc(Cl)cc3Cl)nc2n(C)c1=O  remaining binding (cell-free assay; competition with immobilised ligand; 1 µM): 84%
Nc1ncc2c(n1)-c1c([nH]c3ccc(C#CC4CC4)cc13)CCCC2  remaining binding (binding; competition with immobilised ligand; 1 µM): 99%
O=C(Nc1c[nH]nc1C(=O)NC1CCNCC1)c1cc(F)cc(F)c1  remaining binding (binding; competition with immobilised ligand; 1 µM): 68%
CS(=O)(=O)N1CCCC(NC(=O)[C@H](CCC2CCCCC2)NC(=O)c2ccc(CNC(=O)c3cnc4ccccn34)cc2)C1 (some centres unmarked)  remaining binding (cell-free assay; competition with immobilised ligand; 0.1 µM): 100%
CN1CCN(c2ccc(Nc3nccc(-c4ccccc4)n3)cc2C(F)(F)F)CC1  remaining binding (binding; 10 µM): 81%
